The values that follow come from ChEMBL document CHEMBL5096237, “Orally Bioavailable Prodrugs of ψ-GSH: A Potential Treatment for Alzheimer's Disease” (J Med Chem, 2022).

Active and inactive are the calls of the source.

Data set [1] in a line: Stability in CD-1 mouse plasma assessed as half life at 1 uM measured upto 240 mins by LC-MS/MS analysis. The note with it: for t1/2: mouse, 4 h, 1 µM; for half-life at 1 µM: CD-1, mouse. The format is ADME, cell-free. Put shortly:
(§1)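 Compound at 1 μM final was incubated at 37 °C in plasma, brain homogenate, liver homogenate, simulated gastric fluid or simulated intestinal fluid. Aliquots taken at 0, 5, 15, 30, 60, 120 and 240 min were quenched with 3 volumes of acetonitrile containing 1% formic acid and centrifuged. Supernatants were analyzed by HPLC-UV (254 nm, after Fmoc-Cl derivatization) and/or LC-MS/MS to derive t1/2.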

A short description of data set [2]: Stability in CD-1 mouse assessed as half life at intestinal phase of gastrointestinal tract at 1 uM measured upto 240 mins by LC-MS/MS analysis. The format is ADME. The conditions noted are these: for t1/2: mouse, 4 h, 1 µM. The procedure, abridged: as §1
A short description of data set [3]: Stability in CD-1 mouse assessed as half life at gastric phase of gastrointestinal tract at 1 uM measured upto 240 mins by LC-MS/MS analysis. The format is ADME. The conditions noted are these: for t1/2: mouse, 4 h, 1 µM. Put shortly:
as §1

The species named for data set [4] is Mus musculus. Put plainly: Anti-alzheimer activity against A-beta injected mouse assessed as reduction in microglial activation in dentate gyrase region by GFAP staining based analysis. The format is functional, organism-based. The note with it: in the assay text read “Iba1 staining” for “GFAP staining”. The procedure, abridged: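 C57BL/6 mice were dosed with compound at 250 mg/kg once daily for 12 days; Aβ1–42 oligomers were given i.c.v. on day 4. Half-brains were fixed in 4% PFA for 24 h and sucrose-cryoprotected. 40 μm coronal sections, every 12th (4–6 sections), were immunostained for GFAP (astrocytes) or Iba1 (microglia) by ABC/DAB after antigen retrieval. Stained area fraction in dorsal hippocampus or dentate gyrus was measured stereologically at ×40.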

Data set [5] deals with Mus musculus. The data set is described as follows: Anti-alzheimer activity against APP/PS1 mouse model assessed as reduction in insoluble Abeta1-42 at 500 mg/kg, po […] by ELISA assay relative to control. Set-up: scale not given: the % may be the effect or the level left. The format is functional. Put shortly:
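APP/PS1 mice, 3–4 months old, were gavaged with ψ-GSH 500 mg/kg or saline three times weekly for 12 weeks. Insoluble brain Aβ1–42 was quantified by sandwich ELISA and expressed as % of saline-treated APP/PS1 mice.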
On the technique in general: ELISA stands for enzyme-linked immunosorbent assay.

The subject of data set [6] is Mus musculus. The data set is described as follows: Anti-alzheimer activity against APP/PS1 mouse model assessed as escape latency at 500 mg/kg, po measured after 4 days by Morris water maze test (reference value: 6.64+/-1.58 sec). The format is functional. The conditions noted are these: time 4 day.
For data set [7], the system named is Mus musculus. The data set is described as follows: Anti-alzheimer activity against APP/PS1 mouse model assessed as time spent in the target quadrant at 500 mg/kg, po measured after 4 days by Morris water maze test (reference value: 16.39+/-3.39%). The format is functional. The note with it: time 4 day.
Data set [8] is described as follows: AUC in CD-1 mouse measured in per mg of brain tissue at 500 mg/kg, ip. Set-up: dose 500 mg/kg, route ip. The conditions noted are these: in vivo. The format is ADME, organism-based. Put shortly:
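Male CD-1 mice, eight weeks old, N = 4 per time point. They received oral prodrug at 250 mg/kg, or ψ-GSH at 500 mg/kg i.p. for comparison. Blood and brain were taken at 2, 4 and 6 h. Brain was homogenized 1:5 (w/v) in DPBS. Plasma and homogenate were treated with 100 mM N-ethylmaleimide for 10 min at ambient temperature, deproteinized with 3% sulfosalicylic acid, then quantified by positive-ESI LC-MS/MS MRM, with ψ-GSH read as its NEM adduct.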

Data set [9] is described as follows: Stability in CD-1 mouse liver homogenate assessed as half life at 1 uM measured upto 240 mins by LC-MS/MS analysis. The format is ADME, tissue-based. Put shortly: (§2)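 Compound at 1 μM final was incubated at 37 °C in plasma, brain homogenate, liver homogenate, simulated gastric fluid or simulated intestinal fluid. Supernatants were analyzed by HPLC-UV (254 nm, after Fmoc-Cl derivatization) and/or LC-MS/MS to derive t1/2.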

Data set [10] has as its system Mus musculus. The data set is described as follows: Anti-alzheimer activity against oral dosed mouse brain assessed as restoration of reduced GSH level by […]. The format is functional, organism-based. Put shortly: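 Brains from the i.c.v. Aβ1–42 mice were homogenized and deproteinized with metaphosphoric acid. After neutralization, samples were diluted in 50 mM MES (pH 6.0, 1 mM EDTA). GSH was measured by enzymatic recycling with DTNB, reading TNB absorbance at 412 nm.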

Data set [11] is described as follows: Reversal of resistant against ip dosed Abeta1-42 induced cognitive impairment in mouse assessed as reduction in repetitive arm entries (reference value: 3.22+/-0.27). The conditions noted are these: in vivo.
A short description of data set [12]: Stability in CD-1 mouse brain homogenate assessed as half life at 1 uM measured upto 240 mins by LC-MS/MS analysis. The format is ADME, tissue-based. Put shortly:
as §2

In data set [13] the test system is Mus musculus. The data set is described as follows: Anti-alzheimer activity against APP/PS1 mouse model assessed as increase in spatial memory development at 500 mg/kg, po measured after 4 days by Morris water maze test. The format is functional, organism-based. The note with it: time 4.0 day.
In data set [14] the test system is Mus musculus. The data set is described as follows: Anti-alzheimer activity against oral dosed mouse brain assessed as reduction in AGE level by immunohistochemical analysis. The format is functional, organism-based.
A short description of data set [15]: Reversal of resistant against po dosed Abeta1-42 induced cognitive impairment in mouse assessed as reduction in repetitive arm entries (reference value: 3.22+/-0.27). The format is organism-based. The conditions noted are these: in vivo.
Data set [16] in a line: Stability in CD-1 mouse plasma at 250 mg/kg, po at 1 uM measured after 6 hrs by LC-MS/MS analysis. The format is ADME, organism-based. The conditions noted are these: in vivo.

Take `N[C@@H](CNC(=O)N1C(=O)SC[C@H]1C(=O)NCC(=O)O)C(=O)O`: in data set [1], the t1/2 was 25.57 h.
For the molecule `CCOC(=O)SC[C@H](NC(=O)NC[C@H](N)C(=O)O)C(=O)NCC(=O)O`, the values for the t1/2 in data set [1], in [2] and in data set [3] were 47.14 h, 38.5 h and 27.7 h, respectively.
For `CC(=O)SC[C@H](NC(=O)NC[C@H](N)C(=O)O)C(=O)NCC(=O)O`, the t1/2 in [1] was 5.8 h; in data set [2], 5.02 h; in data set [3], 28.88 h.
As a reminder, the half-life is the time needed for the level to fall by half in the phase considered. For `N[C@@H](CNC(=O)N[C@@H](CS)C(=O)NCC(=O)O)C(=O)O`, the result in the data set listed under Mus musculus [4], in the data set with Mus musculus [10] and in the data set with Mus musculus [13] was Active. The half-life at 1 µM is 0.23 h in data set [1]; 1.28 h in data set [2] (CD-1, mouse, intestinal phase of gastrointestinal tract); 28.8 h in data set [3] (CD-1, mouse, gastric phase of gastrointestinal tract); 0.02 h in data set [9]; 1.51 h in data set [12]. Moreover, the results for the Activity with Mus musculus [5] and in the data set with Mus musculus [7] were 90.8% and 21.76%, respectively. Further, the Time with Mus musculus [6] was 6.9 s. This molecule displayed an AUC in [8] of 8.06 nmol·h. In addition, the repetitive arm entries in data set [11] is 0.5.
As for `N[C@@H](CNC(=O)N1CSC[C@H]1C(=O)NCC(=O)O)C(=O)O`, the half-life at 1 µM in data set [1] was 30.6 h; in [9] it was 116 h.
Regarding `Cl.N[C@@H](CNC(=O)N[C@@H](CS)C(=O)NCC(=O)OC1CCCC1)C(=O)OC1CCCC1`, the figures for the t1/2 in data set [1], in data set [2] and in data set [3] were 72.2 h, 5.24 h and 4.87 h, respectively. The outcome in the data set on Mus musculus [14] was Active. Besides, the repetitive arm entries in data set [15] is 1.8. In data set [16], the Stability result is listed as “Stable”.
On to `CCOC(=O)SC[C@H](NC(=O)NC[C@H](N)C(=O)OC1CCCC1)C(=O)NCC(=O)OC1CCCC1`, for which, in [1], the t1/2 amounted to 61.32 h.
